From ChEMBL document CHEMBL4477184, “Pelianthinarubins A and B, Red Pyrroloquinoline Alkaloids from the Fruiting Bodies of the Mushroom Mycena pelianthina” (J Nat Prod, 2016)
Calls of active or inactive are those of the source.

Assays:
Assay type in all cases: functional, organism-based
Brevibacillus brevis = assay: Antibacterial activity against Bacillus brevis after 24 hrs by plate diffusion assay
Procedure, shortened: (§1)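 Paper discs (6 mm diameter, 0.5 mm thick) were loaded with 0.1 or 0.5 mg of sample dissolved in distilled water and dried under sterile conditions. The discs were then placed on agar plates inoculated with the test bacterium and incubated at 37 °C for 24 h.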

Folsomia candida = assay: Insecticidal activity against Folsomia candida
Escherichia coli = assay: Antibacterial activity against Escherichia coli after 24 hrs by plate diffusion assay; procedure, shortened: as §1
Bacillus subtilis = assay: Antibacterial activity against Bacillus subtilis after 24 hrs by plate diffusion assay; procedure, shortened: as §1
Lepidium sativum = assay: Herbicidal activity against Lepidium sativum
Cladosporium cucumerinum = assay: Antifungal activity against Cladosporium cucumerinum after 48 hrs by plate diffusion assay
Procedure, shortened: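 Disc diffusion assay. Paper discs (6 mm) were loaded with 0.1 or 0.5 mg of sample from distilled water and dried under sterile conditions. The discs were laid on agar plates inoculated with Cladosporium cucumerinum, and the plates were incubated at 18 °C for 48 h.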

Measured: Activity

C[N+](C)(C)[C@@H](Cc1cn([C@@H]2CCN3C4=C2C(=O)C(=O)c2[nH]cc(c24)C[C@H]3C(=O)O)cn1)C(=O)O
inactive: Brevibacillus brevis | Folsomia candida | Escherichia coli | Bacillus subtilis | Lepidium sativum | Cladosporium cucumerinum

C[N+](C)(C)[C@H](C(=O)O)[C@H](O)c1cn([C@@H]2CCN3C4=C2C(=O)C(=O)c2[nH]cc(c24)C[C@H]3C(=O)O)cn1
inactive: Brevibacillus brevis | Folsomia candida | Escherichia coli | Bacillus subtilis | Lepidium sativum | Cladosporium cucumerinum
